ChEMBL document CHEMBL1123129, “Hypolipidemic activity of indan-1,3-dione derivatives in rodents” (J Med Chem, 1985)

Legend:
[1] = tested on: Mus musculus; test: Hypolipidemic activity in CF1 male mice at a dose of 20 mg/kg per day, serum cholesterol measured on the 9th day; type: functional
Outline: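 CF1 male mice (~30 g) were given 20 mg/kg per day ip at 11:00 a.m.; N = 6 per group. Tail-vein serum was collected in nonheparinized microcapillaries. Cholesterol was measured on days 9 and 16 by modified Liebermann–Burchard on duplicate 25 µL samples. Triglyceride was measured on day 16 in a separate group, duplicate 50 µL. Values are % control ± SD; Student's t test.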

[2] = tested on: Rattus norvegicus; test: Compound was evaluated for the hypolipidemic activity at 20 mg/kg per day orally for 14 days on phospholipids content in rat small intestine.; type: functional; conditions: route oral
Outline: (§1)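 Male Sprague–Dawley rats were dosed orally for 14 days. Liver, small intestine and a 24-h fecal collection were lipid-extracted. Extracts were assayed for cholesterol (modified Liebermann–Burchard), triglyceride (enzymatic kit), neutral lipids, phospholipids and protein. Values are % of 1% CMC vehicle control, mean ± SD, N = 6.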

[3] = tested on: Mus musculus; test: Compound was evaluated for the hypolipidemic activity in CF1 male mice at a dose of 20 mg/kg orally for Serum triglyceride at 16th day; type: functional; conditions: route oral
Outline: (§2)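 CF1 male mice received the agent orally in 1% CMC at 10–60 mg/kg per day. Tail-vein blood was taken on days 9 and 16. Serum cholesterol was measured by modified Liebermann–Burchard on duplicate 25-µL samples, and serum triglyceride on day 16 in duplicate 50-µL samples. Values are % of vehicle control, mean ± SD, N = 6; Student's t test.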

[4] = tested on: Mus musculus; test: Compound was evaluated for the hypolipidemic activity in CF1 male mice at a dose of 60 mg/kg orally for Serum cholesterol at 16th day; type: functional; conditions: route oral; outline: as §2
[5] = tested on: Rattus norvegicus; test: Compound was evaluated for the hypolipidemic activity at 20 mg/kg per day orally for 14 days on neutral lipids content in rat small intestine.; type: functional; conditions: route oral; outline: as §1
[6] = organism: Mus musculus; test: In Vitro evaluation for the CF1 liver enzyme activity on Mitochondrial citrate exchange at concentration 200 uM; type: functional
Outline: (§3)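 Mouse liver enzymes assayed in vitro on 10% homogenates of CF1 male mouse liver, with test drug added at 50–200 μM. Each enzyme follows a published procedure. Protein is measured by Lowry. Activity is given as % of untreated control (X ± SD, N = 6).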

[7] = target: T1, ATP-citrate synthase (Mus musculus) (UniProt Q91V92); test: In Vitro evaluation for the CF1 liver enzyme activity on ATP-Citrate Lyase exchange at concentration 50 uM
T1 sequence (whole entry): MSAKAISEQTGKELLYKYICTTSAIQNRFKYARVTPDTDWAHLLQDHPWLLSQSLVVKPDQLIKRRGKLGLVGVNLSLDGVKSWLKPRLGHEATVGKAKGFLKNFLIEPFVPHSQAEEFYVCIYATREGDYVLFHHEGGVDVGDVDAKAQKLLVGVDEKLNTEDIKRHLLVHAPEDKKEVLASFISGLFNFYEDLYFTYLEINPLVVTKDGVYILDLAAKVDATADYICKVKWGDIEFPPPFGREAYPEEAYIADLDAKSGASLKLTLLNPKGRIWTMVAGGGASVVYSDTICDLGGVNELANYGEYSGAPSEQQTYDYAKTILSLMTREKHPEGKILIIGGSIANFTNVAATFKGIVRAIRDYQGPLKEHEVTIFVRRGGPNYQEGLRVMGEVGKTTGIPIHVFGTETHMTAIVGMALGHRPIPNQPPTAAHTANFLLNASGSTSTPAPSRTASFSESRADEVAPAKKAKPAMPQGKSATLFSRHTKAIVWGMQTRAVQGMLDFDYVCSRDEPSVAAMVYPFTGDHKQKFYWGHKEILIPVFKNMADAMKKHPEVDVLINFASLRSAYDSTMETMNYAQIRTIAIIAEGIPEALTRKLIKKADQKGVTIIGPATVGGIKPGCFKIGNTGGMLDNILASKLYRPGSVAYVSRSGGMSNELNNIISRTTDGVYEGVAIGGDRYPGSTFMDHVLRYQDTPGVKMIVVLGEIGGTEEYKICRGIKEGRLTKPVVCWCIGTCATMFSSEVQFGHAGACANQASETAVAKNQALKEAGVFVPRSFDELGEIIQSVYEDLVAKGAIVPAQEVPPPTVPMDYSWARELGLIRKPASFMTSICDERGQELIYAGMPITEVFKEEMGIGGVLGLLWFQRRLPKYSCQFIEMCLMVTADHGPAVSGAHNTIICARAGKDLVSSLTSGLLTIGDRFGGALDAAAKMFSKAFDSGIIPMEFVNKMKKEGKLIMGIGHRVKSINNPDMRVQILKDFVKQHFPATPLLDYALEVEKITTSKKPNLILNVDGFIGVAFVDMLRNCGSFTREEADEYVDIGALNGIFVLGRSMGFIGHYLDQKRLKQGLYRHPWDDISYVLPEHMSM
Outline: (§4)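 Liver was taken from CF1 male mice and made into 10% homogenates, which were incubated with test compound at 50, 100 or 200 µM. Each enzyme was assayed by its literature method, and protein was measured by Lowry. N = 6. Activity is expressed as % of untreated control ± SD.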

[8] = tested on: Rattus norvegicus; test: Compound was evaluated for the hypolipidemic activity at 20 mg/kg per day orally for 14 days on protein content in rat feces.; type: functional; conditions: route oral; outline: as §1
[9] = tested on: Mus musculus; test: In Vivo effect for the hypolipidemic activity on Acetyl-CoA carboxylase in CF1 mice after 16 days administered orally at a dose of 40 mg/kg; type: functional; conditions: route oral
Outline: (§5)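 CF1 male mice are dosed orally at 10–60 mg/kg per day for 16 days, with 1% CMC as the control vehicle. Liver is homogenized at 10% in 0.25 M sucrose + 0.001 M EDTA, pH 7.2. Enzymes are assayed by literature methods, with Lowry protein. Activity is given as % of control (X ± SD, N = 6), with p from Student's t test.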

[10] = target: T1, ATP-citrate synthase (Mus musculus); test: In Vitro evaluation for the CF1 liver enzyme activity on ATP-Citrate Lyase exchange at concentration 100 uM; outline: as §4
[11] = tested on: Rattus norvegicus; test: Compound was evaluated for the hypolipidemic activity at 20 mg/kg per day orally for 14 days on cholesterol content in rat feces.; type: functional; conditions: route oral; outline: as §1
[12] = target: T2, Cholesterol 7-alpha-hydroxylase (Cytochrome P450 7A1) (Mus musculus, UniProt Q64505); test: In vitro percent Cholesterol 7-alpha-hydroxylase activity in mouse CF1 liver microsomes at 200 uM; parameters: species or system Microsome; conditions: read-out: Control; outline: as §3
[13] = target: T2, Cholesterol 7-alpha-hydroxylase (Cytochrome P450 7A1); test: In vitro percent Cholesterol 7-alpha-hydroxylase activity in mouse CF1 liver microsomes at 100 uM; parameters: species or system Microsome; conditions: read-out: Control; outline: as §3
[14] = tested on: Rattus norvegicus; test: Compound was evaluated for the hypolipidemic activity at 20 mg/kg per day orally for 14 days on cholesterol content in rat VLDL; type: functional; conditions: route oral
Outline: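 Male Sprague–Dawley rats (~300 g) were dosed orally each day. Blood was drawn from the abdominal vein. Lipoprotein fractions (chylomicron, VLDL, LDL, HDL) were separated by the Hatch–Lees and Havel methods. Each fraction was assayed for cholesterol, triglyceride (enzymatic kit), neutral lipids, phospholipids and Lowry protein. Values are % of 1% CMC vehicle control, N = 6.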

[15] = target: T1, ATP-citrate synthase (Mus musculus); test: In Vivo effect for the hypolipidemic activity on ATP-Citrate Lyase in CF1 mice after 16 days of oral administration at a dose of 20 mg/kg; type: organism-based; parameters: dose 20 mg/kg; outline: as §5

T2 sequence (Q64505 whole entry): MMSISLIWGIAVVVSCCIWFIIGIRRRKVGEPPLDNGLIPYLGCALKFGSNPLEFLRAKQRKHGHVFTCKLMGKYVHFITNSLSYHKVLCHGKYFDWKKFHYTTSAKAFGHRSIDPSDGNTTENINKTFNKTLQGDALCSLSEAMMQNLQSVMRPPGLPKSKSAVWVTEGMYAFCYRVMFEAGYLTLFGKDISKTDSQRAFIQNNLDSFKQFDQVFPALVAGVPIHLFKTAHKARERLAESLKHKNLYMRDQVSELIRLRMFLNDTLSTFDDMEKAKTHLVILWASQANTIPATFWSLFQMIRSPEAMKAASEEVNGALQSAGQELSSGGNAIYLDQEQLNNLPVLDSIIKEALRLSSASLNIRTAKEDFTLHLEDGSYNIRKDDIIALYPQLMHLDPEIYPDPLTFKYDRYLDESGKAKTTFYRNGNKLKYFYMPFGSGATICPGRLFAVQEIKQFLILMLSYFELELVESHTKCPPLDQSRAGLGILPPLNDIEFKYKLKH

## COc1ccc(C2C(=O)c3ccccc3C2=O)cc1 [ANISINDIONE]
[1]
  Serum cholesterol, % of control: 58%
[2]
  Control: 136%
[3]
  Control: 48%
[4]
  Control: 62%
[5]
  Control: 95%
[6]
  Control: 36%
[7]
  Control: 72%
[8]
  Control: 99%
[9]
  Control: 98%
[10]
  Control: 51%
[11]
  Control: 187%
[12]
  activity at 200 µM: 113%
[13]
  activity at 100 µM: 144%
[14]
  Control: 88%
[15]
  Control: 43%
